From ChEMBL document CHEMBL3112531, “Synthesis and evaluation of 4-(2-pyrimidinylamino) benzamides inhibitors of hedgehog signaling pathway” (Bioorg Med Chem Lett, 2014)

What was measured:
[1] = Inhibition of hedgehog signaling pathway in mouse NIH/3T3 cells by Gli1-luciferase reporter gene assay; assay type: cell-based; conditions: NIH3T3
[2] = Mean residence time (0 to t) in Sprague-Dawley rat at 5 mg/kg, po; assay type: ADME, organism-based; parameters: dose 5 mg/kg, route oral; conditions: in vivo
Procedure, shortened: (§1)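 SD rats dosed orally at 5 mg/kg in 0.5% HPMC + 0.3% Tween-80 (pH 2.8). Blood samples (n = 3) were centrifuged at 4000 rpm for 5 min at 4 °C. Plasma concentration–time data were analysed noncompartmentally.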

[3] = test system: Rattus norvegicus; test: (§2) Mean residence time (0 to t) in Sprague-Dawley rat at 1 mg/kg, iv; assay type: ADME, organism-based; parameters: dose 1 mg/kg, route intravenous; conditions: in vivo
Procedure, shortened: (§3)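 SD rats given a single 1 mg/kg iv dose in 5% DMA + 5% Tween-80. Plasma concentration–time data were analysed by a noncompartmental approach.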

[4] = AUC in Sprague-Dawley rat at 1 mg/kg, iv; assay type: ADME, organism-based; parameters: dose 1 mg/kg, route intravenous; conditions: plasma; procedure, shortened: as §3
[5] = AUC in Sprague-Dawley rat at 5 mg/kg, po; assay type: ADME, organism-based; parameters: dose 5 mg/kg, route oral; conditions: plasma; procedure, shortened: as §1
[6] = test system: Rattus norvegicus; test: Volume of distribution at steady state in Sprague-Dawley rat at 5 mg/kg, po; assay type: ADME, organism-based; parameters: dose 5 mg/kg, route oral; conditions: in vivo; procedure, shortened: as §1
[7] = Half life in Sprague-Dawley rat at 5 mg/kg, po; assay type: ADME, organism-based; parameters: dose 5 mg/kg, route oral; conditions: in vivo; procedure, shortened: as §1
[8] = Half life in Sprague-Dawley rat at 1 mg/kg, iv; assay type: ADME, organism-based; parameters: dose 1 mg/kg, route intravenous; conditions: in vivo; procedure, shortened: as §3
[9] = Clearance in Sprague-Dawley rat at 5 mg/kg, po; assay type: ADME, organism-based; parameters: dose 5 mg/kg, route oral; conditions: in vivo; procedure, shortened: as §1
[10] = Volume of distribution at steady state in Sprague-Dawley rat at 1 mg/kg, iv; assay type: ADME, organism-based; parameters: dose 1 mg/kg, route intravenous; conditions: Sprague-Dawley, in vivo, read-out: Vdss; procedure, shortened: as §3
[11] = Cmax in Sprague-Dawley rat at 1 mg/kg, iv; assay type: ADME, organism-based; parameters: dose 1 mg/kg, route intravenous; conditions: in vivo; procedure, shortened: as §3
[12] = Cmax in Sprague-Dawley rat at 5 mg/kg, po; assay type: ADME, organism-based; parameters: dose 5 mg/kg, route oral; conditions: in vivo; procedure, shortened: as §1
[13] = Clearance in Sprague-Dawley rat at 1 mg/kg, iv; assay type: ADME, organism-based; parameters: dose 1 mg/kg, route intravenous; conditions: in vivo; procedure, shortened: as §3
[14] = as §2; assay type: ADME, organism-based; parameters: dose 1 mg/kg, route intravenous; conditions: Sprague-Dawley, in vivo; procedure, shortened: as §3
[15] = Ratio of GDC-0449 IC50 to compound IC50 for hedgehog signaling pathway in mouse NIH/3T3 cells by Gli1-luciferase reporter gene assay; assay type: cell-based
[16] = Oral bioavailability in Sprague-Dawley rat at 5 mg/kg; assay type: ADME, organism-based; conditions: in vivo
Procedure, shortened: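 Oral dosing of SD rats at 5 mg/kg in 0.5% HPMC + 0.3% Tween-80 (pH 2.8), with blood samples n = 3, alongside iv dosing at 1 mg/kg in 5% DMA + 5% Tween-80. Plasma concentration–time data were analysed noncompartmentally.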

Row | IC50 [1] | SMILES | other results
1 | 0.28 nM | Cc1ccc(CN2CCC(=O)CC2)cc1NC(=O)c1ccc(Nc2ncc(C)c(-c3ccc(OC(F)(F)F)cc3)n2)cc1 | 
2 | 10.5 nM | Cc1ccc(CN2CCNCC2)cc1NC(=O)c1ccc(Nc2ncc(C)c(-c3ccc(OC(F)(F)F)cc3)n2)cc1 | 
3 | 18.1 nM | Cc1ccc(CNC(C)(C)C)cc1NC(=O)c1ccc(Nc2ncc(C)c(-c3cnn(C)c3)n2)cc1 | 
4 | 0.76 nM | Cc1ccc(CN2C(C)(C)CCCC2(C)C)cc1NC(=O)c1ccc(Nc2ncc(C)c(-c3ccc(OC(F)(F)F)cc3)n2)cc1 | 
5 | 1.3 nM | Cc1cnc(Nc2ccc(C(=O)Nc3c(C)cccc3C)cc2)nc1-c1ccc(OC(F)(F)F)cc1 | MRT last [2]: 5.1 h; MRT [3]: 4 h
6 | 2.5 nM | Cc1ccc(CNCc2ccco2)cc1NC(=O)c1ccc(Nc2ncc(C)c(-c3ccc(OC(F)(F)F)cc3)n2)cc1 | 
7 | 5.6 nM | Cc1ccc(CN2CCCCC2)cc1NC(=O)c1ccc(Nc2ncc(C)c(-c3cnn(C)c3)n2)cc1 | 
8 | 0.45 nM | Cc1ccc(CN2C[C@@H](C)O[C@@H](C)C2)cc1NC(=O)c1ccc(Nc2ncc(C)c(-c3ccc(OC(F)(F)F)cc3)n2)cc1 | AUC [4]: 580 ng·h/mL; AUC [5]: 1300 ng·h/mL; Vdss [6]: 42.9 L/kg; half-life [7]: 9.5 h; half-life [8]: 9.2 h; CL/F [9]: 51.9 mL/min/kg; MRT last [2]: 9.7 h; Vd [10]: 20 L/kg; Cmax [11]: 300 ng/mL; Cmax [12]: 94 ng/mL; clearance [13]: 24.9 mL/min/kg; MRT last [14]: 7.4 h; Ratio IC50 [15]: 7; bioavailability [16]: 44.4%
9 | 0.89 nM | Cc1ccc(CN(C)C(C)C)cc1NC(=O)c1ccc(Nc2ncc(C)c(-c3ccc(OC(F)(F)F)cc3)n2)cc1 | 
10 | 0.72 nM | CCNCc1ccc(C)c(NC(=O)c2ccc(Nc3ncc(C)c(-c4ccc(OC(F)(F)F)cc4)n3)cc2)c1 | 
11 | 0.29 nM | Cc1ccc(CN2C(C)(C)CC(=O)CC2(C)C)cc1NC(=O)c1ccc(Nc2ncc(C)c(-c3ccc(OC(F)(F)F)cc3)n2)cc1 | 
12 | 0.93 nM | CCCN(C)Cc1ccc(C)c(NC(=O)c2ccc(Nc3ncc(C)c(-c4ccc(OC(F)(F)F)cc4)n3)cc2)c1 | 
13 | 0.34 nM | Cc1ccc(CN2CCSCC2)cc1NC(=O)c1ccc(Nc2ncc(C)c(-c3ccc(OC(F)(F)F)cc3)n2)cc1 | Ratio IC50 [15]: 7
14 | 0.43 nM | Cc1ccc(CN2CCCC2)cc1NC(=O)c1ccc(Nc2ncc(C)c(-c3ccc(OC(F)(F)F)cc3)n2)cc1 | Ratio IC50 [15]: 7
15 | 2 nM | Cc1ccc(CN2CCN(c3ccccc3)CC2)cc1NC(=O)c1ccc(Nc2ncc(C)c(-c3ccc(OC(F)(F)F)cc3)n2)cc1 | 
16 | 33.6 nM | Cc1ccc(CNCCN2CCCCC2)cc1NC(=O)c1ccc(Nc2ncc(C)c(-c3ccc(OC(F)(F)F)cc3)n2)cc1 | 
17 | 0.61 nM | Cc1ccc(CN2CCN(C)CC2)cc1NC(=O)c1ccc(Nc2ncc(C)c(-c3ccncc3)n2)cc1 | AUC [4]: 270 ng·h/mL; half-life [8]: 1.1 h; Vd [10]: 5.7 L/kg; Cmax [11]: 580 ng/mL; clearance [13]: 61.5 mL/min/kg; MRT last [14]: 0.9 h
18 | 2.7 nM | Cc1ccc(CN(C2CCCCC2)C2CCCCC2)cc1NC(=O)c1ccc(Nc2ncc(C)c(-c3ccc(OC(F)(F)F)cc3)n2)cc1 | 
19 | 1.3 nM | Cc1ccc(CN2CCN(C(=O)C3CC3)CC2)cc1NC(=O)c1ccc(Nc2ncc(C)c(-c3ccc(OC(F)(F)F)cc3)n2)cc1 | 
20 | 0.59 nM | Cc1ccc(CN(C)C)cc1NC(=O)c1ccc(Nc2ncc(C)c(-c3ccc(OC(F)(F)F)cc3)n2)cc1 | 
21 | 0.9 nM | Cc1ccc(CNC(C)(C)C)cc1NC(=O)c1ccc(Nc2ncc(C)c(-c3ccc(OC(F)(F)F)cc3)n2)cc1 | 
22 | 10.9 nM | Cc1ccc(CN(CCNC(C)C)C(C)C)cc1NC(=O)c1ccc(Nc2ncc(C)c(-c3ccc(OC(F)(F)F)cc3)n2)cc1 | 
23 | 31.9 nM | Cc1ccc(CN(CCO)CCO)cc1NC(=O)c1ccc(Nc2ncc(C)c(-c3cnn(C)c3)n2)cc1 | 
24 | 1.1 nM | Cc1ccc(CNCCO)cc1NC(=O)c1ccc(Nc2ncc(C)c(-c3ccc(OC(F)(F)F)cc3)n2)cc1 | 
